Assay results: ChEMBL document CHEMBL4732057, “Design, synthesis and biological evaluation of second-generation benzoylpiperidine derivatives as reversible monoacylglycerol lipase (MAGL) inhibitors” (Eur J Med Chem, 2021)
Active and inactive are the calls of the source. No cut-off for these calls is given here.

Tests used:
[1] = target: T1, Monoacylglycerol lipase ABHD6 (Homo sapiens) (UniProt Q9BV23); experiment: Inhibition of human ABHD6 expressed in HEK293 cells using [3H]2-OG as substrate at 10 uM preincubated for 30 mins followed by substrate addition and measured after 5 mins by liquid scintillation spectroscopy; format: cell-based; settings: time 35.0 min
T1 sequence (whole entry): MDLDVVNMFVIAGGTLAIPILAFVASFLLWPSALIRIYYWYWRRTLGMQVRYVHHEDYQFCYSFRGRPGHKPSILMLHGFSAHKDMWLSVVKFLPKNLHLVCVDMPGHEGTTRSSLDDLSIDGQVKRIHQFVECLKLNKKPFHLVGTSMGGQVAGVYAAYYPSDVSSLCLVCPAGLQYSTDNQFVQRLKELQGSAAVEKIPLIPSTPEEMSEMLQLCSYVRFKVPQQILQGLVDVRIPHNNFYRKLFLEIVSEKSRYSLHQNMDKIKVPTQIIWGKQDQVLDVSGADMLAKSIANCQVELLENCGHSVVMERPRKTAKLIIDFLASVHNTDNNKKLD
In short: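 Homogenate (40 µg) of HEK293 cells stably transfected with human ABHD6 or ABHD12, preincubated with compound 30 min at 37 °C in […], 0.1% BSA, pH 7.6. 2-OG 10 µM added for 5 min at 37 °C. Stopped with CHCl3:MeOH; aqueous tritium counted; blanks and nontransfected HEK293 hydrolysis subtracted. Screening at 10 µM.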

[2] = target: T2, Fatty-acid amide hydrolase 1 (Homo sapiens, UniProt O00519); experiment: Inhibition of FAAH in human U937 cells assessed as reduction in [3H]ethanolamine formation using [ethanolamine-1-3H]AEA as substrate incubated for 15 mins by liquid scintillation spectroscopy; format: cell-based, U-937
T2 sequence (O00519 whole entry): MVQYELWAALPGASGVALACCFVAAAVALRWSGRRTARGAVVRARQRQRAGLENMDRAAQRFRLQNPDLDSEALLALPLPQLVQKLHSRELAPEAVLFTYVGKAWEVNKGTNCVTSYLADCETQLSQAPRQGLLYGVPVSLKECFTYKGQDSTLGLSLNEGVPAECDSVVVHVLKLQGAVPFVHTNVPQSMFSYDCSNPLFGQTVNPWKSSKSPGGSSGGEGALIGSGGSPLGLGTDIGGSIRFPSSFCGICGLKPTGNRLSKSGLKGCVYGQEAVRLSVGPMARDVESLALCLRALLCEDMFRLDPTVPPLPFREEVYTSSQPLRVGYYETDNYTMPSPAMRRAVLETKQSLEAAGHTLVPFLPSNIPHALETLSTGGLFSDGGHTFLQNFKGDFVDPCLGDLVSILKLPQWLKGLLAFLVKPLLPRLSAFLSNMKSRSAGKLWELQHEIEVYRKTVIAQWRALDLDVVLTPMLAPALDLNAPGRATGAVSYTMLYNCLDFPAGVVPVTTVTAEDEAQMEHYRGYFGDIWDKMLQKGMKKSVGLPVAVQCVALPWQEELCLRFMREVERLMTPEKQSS
In short: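 Intact U937 cells (1.0 × 10^6) in Tris-HCl 10 mM, EDTA 1 mM, 0.1% BSA, pH 8, given compound at 37 °C. Then 15 min at 37 °C with shaking. MAGL: 10 µM 2-OG plus 0.5 nM [3H]2-OG. FAAH: 1 µM AEA plus 2 nM [3H]AEA. Aqueous-phase tritium counted; three experiments in triplicate.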

[3] = target: T3, Lysophosphatidylserine lipase ABHD12 (Mus musculus) (UniProt Q99LR1); experiment: Inhibition of ABHD12 in mouse brain membrane up to 30 uM preincubated for 25 mins followed by TAMRA-FP labeling addition and measured after 5 mins by competitive ABPP based analysis; format: cell membranes; settings: dose microM <=30, time 30.0 min
T3 sequence (whole entry): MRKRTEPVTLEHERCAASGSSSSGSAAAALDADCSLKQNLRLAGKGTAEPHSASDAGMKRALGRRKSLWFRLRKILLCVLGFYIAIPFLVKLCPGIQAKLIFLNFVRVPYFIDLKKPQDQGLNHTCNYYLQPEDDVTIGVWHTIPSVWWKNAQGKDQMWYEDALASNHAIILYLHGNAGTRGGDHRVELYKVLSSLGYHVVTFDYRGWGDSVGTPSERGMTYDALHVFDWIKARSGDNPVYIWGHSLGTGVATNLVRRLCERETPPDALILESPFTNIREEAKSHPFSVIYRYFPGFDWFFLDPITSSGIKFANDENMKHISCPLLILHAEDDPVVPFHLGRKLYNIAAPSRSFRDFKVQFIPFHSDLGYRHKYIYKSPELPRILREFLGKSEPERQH
In short: (§1)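 Mouse brain membranes, 4 mg/mL in PBS, preincubated 25 min at 25 °C with compound at 10 µM or a range of concentrations. Labelled 5 min with TAMRA-FP at 125 nM final. Proteins resolved on 11% SDS-PAGE and scanned for fluorescence.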

[4] = target: Cannabinoid receptor 2 (Homo sapiens, UniProt P34972); experiment: Displacement of [3H]CP55940 from human CB2 receptor at 10 uM incubated for 90 mins by radioligand binding assay
In short: (§2)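 Membranes expressing hCB1 or hCB2 in 50 mM Tris-HCl, 2.5 mM EDTA, 5 mM MgCl2, 0.5% BSA, pH 7.4, incubated with compound and 0.5 nM [3H]CP55,940 for 90 min at 30 °C. Nonspecific binding with 10 µM […]; filtered and counted. Screening at 10 µM; two experiments in triplicate.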

[5] = target: Cannabinoid receptor 1 (Homo sapiens, UniProt P21554); experiment: Displacement of [3H]CP55940 from human CB1 receptor incubated for 90 mins by radioligand binding assay; in short: as §2
[6] = target: T4, Monoglyceride lipase (Mus musculus) (UniProt O35678); experiment: Inhibition of MAGL in mouse brain membrane at 10 uM preincubated for 25 mins followed by TAMRA-FP labeling addition and measured after 5 mins by competitive ABPP based analysis; format: cell membranes; settings: time 30.0 min; in short: as §1
T4 sequence (whole entry): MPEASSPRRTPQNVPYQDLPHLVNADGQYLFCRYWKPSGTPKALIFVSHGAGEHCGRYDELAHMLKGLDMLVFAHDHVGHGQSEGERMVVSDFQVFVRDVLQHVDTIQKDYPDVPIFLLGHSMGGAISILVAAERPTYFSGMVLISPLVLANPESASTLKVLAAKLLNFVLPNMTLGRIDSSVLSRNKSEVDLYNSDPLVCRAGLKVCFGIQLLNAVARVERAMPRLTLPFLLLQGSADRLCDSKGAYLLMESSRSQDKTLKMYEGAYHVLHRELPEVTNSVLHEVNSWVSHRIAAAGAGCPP

[7] = target: Cannabinoid receptor 1 (CB1) (Homo sapiens, UniProt P21554); experiment: Displacement of [3H]CP55940 from human CB1 receptor at 10 uM incubated for 90 mins by radioligand binding assay; settings: probe [3H]CP55940; in short: as §2
Sequence of Cannabinoid receptor 1 (CB1) (P21554 whole entry): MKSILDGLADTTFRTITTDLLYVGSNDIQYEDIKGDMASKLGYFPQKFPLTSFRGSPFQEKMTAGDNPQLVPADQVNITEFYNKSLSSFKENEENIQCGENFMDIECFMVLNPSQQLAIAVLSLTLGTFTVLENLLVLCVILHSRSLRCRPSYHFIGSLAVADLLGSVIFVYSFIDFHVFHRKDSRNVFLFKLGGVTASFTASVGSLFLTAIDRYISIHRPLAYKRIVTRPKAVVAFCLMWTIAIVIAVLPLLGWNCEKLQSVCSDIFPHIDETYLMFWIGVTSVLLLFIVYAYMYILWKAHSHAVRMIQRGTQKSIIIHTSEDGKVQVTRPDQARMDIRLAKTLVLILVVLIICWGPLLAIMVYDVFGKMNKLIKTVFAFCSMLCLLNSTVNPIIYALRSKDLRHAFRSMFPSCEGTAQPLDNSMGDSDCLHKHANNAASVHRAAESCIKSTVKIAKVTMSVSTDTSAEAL

Sequence of Cannabinoid receptor 1 (P21554 whole entry): as above
Sequence of Cannabinoid receptor 2 (P34972 whole entry): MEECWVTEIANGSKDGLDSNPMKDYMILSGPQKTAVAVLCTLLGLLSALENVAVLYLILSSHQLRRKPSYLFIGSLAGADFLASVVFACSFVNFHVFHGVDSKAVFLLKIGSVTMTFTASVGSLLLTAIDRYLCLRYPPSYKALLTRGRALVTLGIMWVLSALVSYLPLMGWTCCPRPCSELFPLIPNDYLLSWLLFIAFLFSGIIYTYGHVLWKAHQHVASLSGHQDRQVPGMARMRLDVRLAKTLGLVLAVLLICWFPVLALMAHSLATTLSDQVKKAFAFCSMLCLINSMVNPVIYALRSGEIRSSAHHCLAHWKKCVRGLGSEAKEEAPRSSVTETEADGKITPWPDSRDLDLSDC

Row | SMILES | inhibition [1] [%] | IC50 [2] [µM] | inhibition [3] | inhibition [4] [%] | IC50 [5] [µM] | inhibition [6] | inhibition at 1.5 h, 10 µM [7] [%]
1 | O=C(c1ccc(Sc2ccccc2)cc1)C1CCN(C(=O)c2cc(O)c(F)cc2F)CC1 | 18 | > 10 | inactive | < 10 | > 10 | Active | < 10
2 | O=C(c1ccc(Cc2ccccc2)cc1)C1CCN(C(=O)c2cc(O)c(F)cc2F)CC1 | 10 | > 10 | inactive | < 10 | > 10 | Active | < 10
3 | O=C(c1ccc(Cc2ccccc2)cc1)C1CCN(C(=O)c2cc(O)ccc2F)CC1 | 21 | > 10 | inactive | < 10 | > 10 | Active | < 10
4 | O=C(c1ccc(Sc2ccccc2)cc1)C1CCN(C(=O)c2cc(O)ccc2F)CC1 | 40 | > 10 | inactive | < 10 | > 10 | Active | < 10
